Assay results published in ChEMBL document CHEMBL1144265, “Syntheses of 2,4,6-trisubstituted triazines as antimalarial agents” (Bioorg Med Chem Lett, 2005).
Converted amounts (≈) assume the structure as drawn.

What was measured:
[1] = tested on: Plasmodium falciparum; assay: In vitro minimum inhibiting concentration for schizont maturation from ring stage parasite over 40 hrs; assay type: functional
Summary of the method: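 P. falciparum NF-54 kept in RPMI-1640 with 25 mM HEPES and 1% D-glucose. Rieckmann microassay: compound at […] in duplicate wells with parasitized cells, 37 °C in a candle jar for 36–40 h. Giemsa-stained smears were read by microscopy for ring-to-trophozoite/schizont maturation. MIC taken as the concentration that blocks complete maturation to schizonts.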

[2] = In vitro PKa value was determined; assay type: physicochemical
[3] = Partition coefficient (logP); assay type: physicochemical; settings: octanol/water

| Structure (SMILES) | MIC [1] [µg/mL] | pKa [2] | logP [3] |
| --- | --- | --- | --- |
| O=[N+]([O-])c1ccc(Nc2nc(N3CCOCC3)nc(N3CCOCC3)n2)cc1 | 10 (≈ 25.8 µM) | 2.98 | -0.06 |
| O=[N+]([O-])c1ccc(Nc2nc(Nc3cccc(F)c3)nc(Nc3cccc(F)c3)n2)cc1 | 10 (≈ 23 µM) | 3.13 | 1.94 |
| O=[N+]([O-])c1ccc(Nc2nc(NCCCn3ccnc3)nc(NCCCn3ccnc3)n2)cc1 | 1 (≈ 2.16 µM) | 1.96 | 0.345 |
| O=[N+]([O-])c1ccc(Nc2nc(NC3CCCCC3)nc(NC3CCCCC3)n2)cc1 | 1 (≈ 2.43 µM) | 2.58 | 0.356 |
| O=[N+]([O-])c1ccc(Nc2nc(N3CCc4cccnc4C3)nc(N3CCc4cccnc4C3)n2)cc1 | 10 (≈ 20.8 µM) | 2.94 | 1.64 |
| CN1CCN(c2nc(Nc3ccc([N+](=O)[O-])cc3)nc(N3CCN(C)CC3)n2)CC1 | 1 (≈ 2.42 µM) | 1.88 | 0.228 |
| O=[N+]([O-])c1ccc(Nc2nc(NCCO)nc(NCCO)n2)cc1 | 50 (≈ 149 µM) | 2.86 | -0.56 |
| O=[N+]([O-])c1ccc(Nc2nc(NC3CCCCCC3)nc(NC3CCCCCC3)n2)cc1 | 2 (≈ 4.55 µM) | 2.64 | 0.372 |
| CCN(CC)c1nc(Nc2ccc([N+](=O)[O-])cc2)nc(N(CC)CC)n1 | 10 (≈ 27.8 µM) | 3.05 | 2.06 |
| O=[N+]([O-])c1ccc(Nc2nc(N3CCCCC3)nc(N3CCCCC3)n2)cc1 | 50 (≈ 130 µM) | 3.95 | 2.54 |
| O=[N+]([O-])c1ccc(Nc2nc(N3CCCC3)nc(N3CCCC3)n2)cc1 | 50 (≈ 141 µM) | 3.62 | 2.46 |
| CCCCNc1nc(NCCCC)nc(Nc2ccc([N+](=O)[O-])cc2)n1 | 2 (≈ 5.56 µM) | 2.32 | 0.396 |
| CC(C)(C)Nc1nc(Nc2ccc([N+](=O)[O-])cc2)nc(NC(C)(C)C)n1 | 50 (≈ 139 µM) | 3.68 | 2.84 |
| O=[N+]([O-])c1ccc(Nc2nc(N3CCN(c4ccccc4)CC3)nc(N3CCN(c4ccccc4)CC3)n2)cc1 | 10 (≈ 18.6 µM) | 2.86 | 1.64 |
| O=[N+]([O-])c1ccc(Nc2nc(N3CCN(Cc4ccccc4)CC3)nc(N3CCN(Cc4ccccc4)CC3)n2)cc1 | 2 (≈ 3.54 µM) | 2.12 | 0.92 |
| O=[N+]([O-])c1ccc(Nc2nc(NCc3ccccc3)nc(NCc3ccccc3)n2)cc1 | 10 (≈ 23.4 µM) | 2.88 | 1.68 |
| CC1(C)N=C(N)N=C(N)N1c1ccc(Cl)cc1 [CYCLOGUANIL] | 64 (≈ 254 µM) | 3.82 | 2.94 |
